Measured values: ChEMBL document CHEMBL1157665, “Novel 4-thiazolidinone derivatives as potential antifungal and antibacterial drugs” (2010)
In brackets after ≈: the same amount, converted by molar mass.

Assays:
Aspergillus flavus [1] = assay: Antifungal activity against Aspergillus flavus ATCC 9643 after 72 hrs by serial sub-cultivation method; format: functional; conditions: ATCC 9643, 72 h
Outline: (§1)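 MFC was found by serial sub-cultivation of 2 µl into plates holding 100 µl broth per well, then incubation 72 h at 28 °C. MFC is the lowest concentration with no visible growth, taken as 99.5% killing of the original inoculum. Spore inocula came from malt agar cultures washed with 0.85% saline and 0.1% Tween 80.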

Aspergillus flavus [2] = assay: Antifungal activity against Aspergillus flavus ATCC 9643 after 72 hrs by serial dilution method; format: functional; conditions: ATCC 9643, 72 h
Outline: (§2)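 Fungi were kept on malt agar at 4 °C and sub-cultured monthly. Spores were washed off the agar with sterile 0.85% saline containing 0.1% Tween 80 (v/v). Modified microdilution in 96-well plates. MIC is the lowest concentration with no visible growth under the binocular microscope. Inoculum checked on malt agar for contamination and validity.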

Aspergillus fumigatus [3] = assay: Antifungal activity against Aspergillus fumigatus plant isolate after 72 hrs by serial sub-cultivation method
Fulvia fulva [4] = assay: Antifungal activity against Fulvia fulva TK 5318 after 72 hrs by serial dilution method; format: functional; conditions: TK 5318, 72 h; outline: as §2
Talaromyces funiculosus [5] = assay: Antifungal activity against Penicillium funiculosum ATCC 36839 after 72 hrs by serial dilution method; format: functional; conditions: ATCC 36839, 72 h; outline: as §2
Trichoderma viride [6] = assay: Antifungal activity against Trichoderma viride IAM 5061 after 72 hrs by serial dilution method; format: functional; conditions: IAM 5061, 72 h; outline: as §2
Aspergillus niger [7] = assay: Antifungal activity against Aspergillus niger ATCC 6275 after 72 hrs by serial dilution method; format: functional; conditions: ATCC 6275, 72 h; outline: as §2
Trichoderma viride [8] = assay: Antifungal activity against Trichoderma viride IAM 5061 after 72 hrs by serial sub-cultivation method; format: functional; conditions: IAM 5061, 72 h; outline: as §1
Aspergillus fumigatus [9] = assay: Antifungal activity against Aspergillus fumigatus plant isolate after 72 hrs by serial dilution method
Fulvia fulva [10] = assay: Antifungal activity against Fulvia fulva TK 5318 after 72 hrs by serial sub-cultivation method; format: functional; conditions: TK 5318, 72 h; outline: as §1
Aspergillus versicolor [11] = assay: Antifungal activity against Aspergillus versicolor ATCC 11730 after 72 hrs by serial sub-cultivation method; format: functional; conditions: ATCC 11730, 72 h; outline: as §1
Aspergillus niger [12] = assay: Antifungal activity against Aspergillus niger ATCC 6275 after 72 hrs by serial sub-cultivation method; format: functional; conditions: ATCC 6275, 72 h; outline: as §1
Talaromyces funiculosus [13] = assay: Antifungal activity against Penicillium funiculosum ATCC 36839 after 72 hrs by serial sub-cultivation method; format: functional; conditions: ATCC 36839, 72 h; outline: as §1
Penicillium ochrochloron [14] = assay: Antifungal activity against Penicillium ochrochloron ATCC 9112 after 72 hrs by serial dilution method; format: functional; conditions: ATCC 9112, 72 h; outline: as §2
Penicillium ochrochloron [15] = assay: Antifungal activity against Penicillium ochrochloron ATCC 9112 after 72 hrs by serial sub-cultivation method; format: functional; conditions: ATCC 9112, 72 h; outline: as §1
Aspergillus versicolor [16] = assay: Antifungal activity against Aspergillus versicolor ATCC 11730 after 72 hrs by serial dilution method; format: functional; conditions: ATCC 11730, 72 h; outline: as §2
Proteus mirabilis [17] = assay: Antibacterial activity against Proteus mirabilis after 24 hrs; format: functional
Outline: (§3)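 Broth microdilution MIC in 96-well plates. Compounds in LB broth with bacterial inoculum of 1.0 × 10^4 cfu per well, from suspensions adjusted with sterile saline to 1.0 × 10⁵ CFU/ml. Incubated 24 h at […] as printed. MIC taken as the lowest concentration with no visible growth under the binocular microscope. OD at 655 nm also read against blank. Streptomycin and ampicillin as positive controls. Duplicate, repeated three times.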

Micrococcus flavus [18] = assay: Antibacterial activity against Micrococcus flavus ATCC 10240 after 24 hrs; format: functional; conditions: ATCC 10240, 24 h; outline: as §3
Salmonella typhimurium [19] = assay: Antibacterial activity against Salmonella Typhimurium ATCC 13311 after 72 hrs by serial sub-cultivation method; format: functional, Salmonella enterica subsp. enterica serovar Typhimurium; conditions: Salmonella enterica, ATCC 13311, 72 h
Outline: (§4)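 MBC was found by serial sub-cultivation of 2 µl from the MIC wells into plates holding 100 µl broth per well, then incubation for 72 h. MBC is the lowest concentration with no visible growth, i.e. 99.5% killing of the original inoculum. Bacterial inoculum was 1.0 × 10^4 cfu per well in LB broth. Duplicate, repeated three times.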

Listeria monocytogenes [20] = assay: Antibacterial activity against Listeria monocytogenes NCTC 7973 after 72 hrs by serial sub-cultivation method; format: functional; conditions: NCTC 7973, 72 h; outline: as §4
Proteus mirabilis [21] = assay: Antibacterial activity against Proteus mirabilis after 72 hrs by serial sub-cultivation method; format: functional; outline: as §4
Pseudomonas aeruginosa [22] = assay: Antibacterial activity against Pseudomonas aeruginosa ATCC 27853 after 72 hrs by serial sub-cultivation method; format: functional; conditions: ATCC 27853, 72 h; outline: as §4
Micrococcus flavus [23] = assay: Antibacterial activity against Micrococcus flavus ATCC 10240 after 72 hrs by serial sub-cultivation method; format: functional; conditions: ATCC 10240, 72 h; outline: as §4
Bacillus cereus [24] = assay: Antibacterial activity against Bacillus cereus clinical isolate after 72 hrs by serial sub-cultivation method; format: functional; outline: as §4
Staphylococcus aureus [25] = assay: Antibacterial activity against Staphylococcus aureus ATCC 6538 after 24 hrs; format: functional; conditions: ATCC 6538, 24 h; outline: as §3
Escherichia coli [26] = assay: Antibacterial activity against Escherichia coli ATCC 35210 after 24 hrs; format: functional; conditions: ATCC 35210, 24 h; outline: as §3
Salmonella typhimurium [27] = assay: Antibacterial activity against Salmonella Typhimurium ATCC 13311 after 24 hrs; format: functional, Salmonella enterica subsp. enterica serovar Typhimurium; conditions: Salmonella enterica, ATCC 13311, 24 h; outline: as §3
Escherichia coli [28] = assay: Antibacterial activity against Escherichia coli ATCC 35210 after 72 hrs by serial sub-cultivation method; format: functional; conditions: ATCC 35210, 72 h; outline: as §4
Staphylococcus aureus [29] = assay: Antibacterial activity against Staphylococcus aureus ATCC 6538 after 72 hrs by serial sub-cultivation method; format: functional; conditions: ATCC 6538, 72 h; outline: as §4
Listeria monocytogenes [30] = assay: Antibacterial activity against Listeria monocytogenes NCTC 7973 after 24 hrs; format: functional; conditions: NCTC 7973, 24 h; outline: as §3
Pseudomonas aeruginosa [31] = assay: Antibacterial activity against Pseudomonas aeruginosa ATCC 27853 after 24 hrs; format: functional; conditions: ATCC 27853, 24 h; outline: as §3
Bacillus cereus [32] = assay: Antibacterial activity against Bacillus cereus clinical isolate after 24 hrs; format: functional; outline: as §3

Compound: c1ccc(-c2ccc(C(c3ccccc3)n3ccnc3)cc2)cc1 (stereo not drawn) [BIFONAZOLE]
- MFC (Aspergillus flavus [1]): 640 µM (≈ 199 µg/mL)
- MIC (Aspergillus flavus [2]): 480 µM (≈ 149 µg/mL)
- MFC (Aspergillus fumigatus [3]): 640 µM (≈ 199 µg/mL)
- MIC (Fulvia fulva [4]): 320 µM (≈ 99.3 µg/mL)
- MIC (Talaromyces funiculosus [5]): 640 µM (≈ 199 µg/mL)
- MIC (Trichoderma viride [6]): 640 µM (≈ 199 µg/mL)
- MIC (Aspergillus niger [7]): 480 µM (≈ 149 µg/mL)
- MFC (Trichoderma viride [8]): 800 µM (≈ 248 µg/mL)
- MIC (Aspergillus fumigatus [9]): 480 µM (≈ 149 µg/mL)
- MFC (Fulvia fulva [10]): 640 µM (≈ 199 µg/mL)
- MFC (Aspergillus versicolor [11]): 640 µM (≈ 199 µg/mL)
- MFC (Aspergillus niger [12]): 640 µM (≈ 199 µg/mL)
- MFC (Talaromyces funiculosus [13]): 800 µM (≈ 248 µg/mL)
- MIC (Penicillium ochrochloron [14]): 480 µM (≈ 149 µg/mL)
- MFC (Penicillium ochrochloron [15]): 640 µM (≈ 199 µg/mL)
- MIC (Aspergillus versicolor [16]): 320 µM (≈ 99.3 µg/mL)

Compound: CC(=O)N1CCN(c2ccc(OCC3COC(Cn4ccnc4)(c4ccc(Cl)cc4Cl)O3)cc2)CC1 (stereo not drawn) [KETOCONAZOLE]
- MFC (Aspergillus flavus [1]): 3800 µM (≈ 2020 µg/mL)
- MIC (Aspergillus flavus [2]): 2850 µM (≈ 1510 µg/mL)
- MFC (Aspergillus fumigatus [3]): 950 µM (≈ 505 µg/mL)
- MIC (Fulvia fulva [4]): 380 µM (≈ 202 µg/mL)
- MIC (Talaromyces funiculosus [5]): 380 µM (≈ 202 µg/mL)
- MIC (Trichoderma viride [6]): 4750 µM (≈ 2520 µg/mL)
- MIC (Aspergillus niger [7]): 380 µM (≈ 202 µg/mL)
- MFC (Trichoderma viride [8]): 5700 µM (≈ 3030 µg/mL)
- MIC (Aspergillus fumigatus [9]): 380 µM (≈ 202 µg/mL)
- MFC (Fulvia fulva [10]): 950 µM (≈ 505 µg/mL)
- MFC (Aspergillus versicolor [11]): 950 µM (≈ 505 µg/mL)
- MFC (Aspergillus niger [12]): 950 µM (≈ 505 µg/mL)
- MFC (Talaromyces funiculosus [13]): 950 µM (≈ 505 µg/mL)
- MIC (Penicillium ochrochloron [14]): 3800 µM (≈ 2020 µg/mL)
- MFC (Penicillium ochrochloron [15]): 3800 µM (≈ 2020 µg/mL)
- MIC (Aspergillus versicolor [16]): 380 µM (≈ 202 µg/mL)

Compound: CN[C@@H]1[C@H](O[C@H]2[C@H](O[C@H]3[C@H](O)[C@@H](O)[C@H](N=C(N)N)[C@@H](O)[C@@H]3N=C(N)N)O[C@@H](C)[C@]2(O)C=O)O[C@@H](CO)[C@H](O)[C@H]1O [STREPTOMYCIN]
- MIC (Proteus mirabilis [17]): 172 µM (≈ 100 µg/mL)
- MIC (Micrococcus flavus [18]): 86 µM (≈ 50 µg/mL)
- MBC (Salmonella typhimurium [19]): 344 µM (≈ 200 µg/mL)
- MBC (Listeria monocytogenes [20]): 516 µM (≈ 300 µg/mL)
- MBC (Proteus mirabilis [21]): 344 µM (≈ 200 µg/mL)
- MBC (Pseudomonas aeruginosa [22]): 344 µM (≈ 200 µg/mL)
- MBC (Micrococcus flavus [23]): 172 µM (≈ 100 µg/mL)
- MBC (Bacillus cereus [24]): 86 µM (≈ 50 µg/mL)
- MIC (Staphylococcus aureus [25]): 172 µM (≈ 100 µg/mL)
- MIC (Escherichia coli [26]): 172 µM (≈ 100 µg/mL)
- MIC (Salmonella typhimurium [27]): 172 µM (≈ 100 µg/mL)
- MBC (Escherichia coli [28]): 344 µM (≈ 200 µg/mL)
- MBC (Staphylococcus aureus [29]): 344 µM (≈ 200 µg/mL)
- MIC (Listeria monocytogenes [30]): 258 µM (≈ 150 µg/mL)
- MIC (Pseudomonas aeruginosa [31]): 172 µM (≈ 100 µg/mL)
- MIC (Bacillus cereus [32]): 43 µM (≈ 25 µg/mL)
